Assay [1] deals with T1, PKCθC1B wild-type (Mus musculus, UniProt Q02111).
T1 sequence (Q02111 232-281): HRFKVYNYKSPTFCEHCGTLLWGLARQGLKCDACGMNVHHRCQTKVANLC
Kind of assay: [3H]PDBu binding assay. Particulars: for Ki/Kd / Ki: PKCθ C1B WT; for Ki/Kd: Ki of the diacylglycerol over Kd of PDBu; for Ki: competition of [3H]PDBu binding, mean ± S.E.M. Put shortly:
(§1)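 GST-cleaved mouse PKCθ C1B (residues 232–281), E. coli-expressed, affinity/gel-filtration purified. PEG-precipitation [3H]PDBu binding; Kd from saturable plus linear non-specific fit. Ki: [3H]PDBu at 2–5-fold each construct's Kd, DOG or SAG 1–100000 nM, dried from chloroform with phospholipid, sonicated. PS dependence: total phospholipid 100 μg/ml, PS 0–100%, remainder PC, relative to 100% PS. Means ± S.E.M., three independent experiments.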

Assay [2] deals with T2, PKCθC1B Y239A (Mus musculus, UniProt Q02111, Y239A).
T2 sequence (Q02111 232-281 Y239A): T1 sequence (Q02111 232-281) with Y8A
Kind of assay: [3H]PDBu binding assay. Particulars: for Ki/Kd / Ki: PKCθ C1B Y239A; for Ki/Kd: Ki of the diacylglycerol over Kd of PDBu; for Ki: competition of [3H]PDBu binding, mean ± S.E.M.; for reduction in binding affinity compared with the wild-type: Y239A vs wild-type PKCθC1B (Kd for PDBu, Ki for DOG/SAG). Put shortly: as §1

Assay [3] addresses T3, PKCθC1B T243A (Mus musculus, UniProt Q02111, T243A).
T3 sequence (Q02111 232-281 T243A): T1 sequence (Q02111 232-281) with T12A
The experiment in a line: [3H]PDBu binding assay. Particulars: for Ki/Kd / Ki: PKCθ C1B T243A; for Ki/Kd: Ki of the diacylglycerol over Kd of PDBu; for Ki: competition of [3H]PDBu binding, mean ± S.E.M.; for reduction in binding affinity compared with the wild-type: T243A vs wild-type PKCθC1B (Kd for PDBu, Ki for DOG/SAG). Put shortly:
as §1

Assay [4] deals with T4, PKCθC1B W253G (Mus musculus, UniProt Q02111, W253G).
T4 sequence (Q02111 232-281 W253G): T1 sequence (Q02111 232-281) with W22G
Kind of assay: [3H]PDBu binding assay. Particulars: for Ki/Kd / Ki: PKCθ C1B W253G; for Ki/Kd: Ki of the diacylglycerol over Kd of PDBu; for Ki: competition of [3H]PDBu binding, mean ± S.E.M.; for reduction in binding affinity compared with the wild-type: W253G vs wild-type PKCθC1B (Kd for PDBu, Ki for DOG/SAG).

The target in assay [5] is T5, PKCθC1B L255G (Mus musculus, UniProt Q02111, L255G).
T5 sequence (Q02111 232-281 L255G): T1 sequence (Q02111 232-281) with L24G
Kind of assay: [3H]PDBu binding assay. Particulars: for reduction in binding affinity compared with the wild-type: L255G vs wild-type PKCθC1B (Kd for PDBu, Ki for DOG/SAG); for Ki/Kd / Ki: PKCθ C1B L255G; for Ki/Kd: Ki of the diacylglycerol over Kd of PDBu; for Ki: competition of [3H]PDBu binding, mean ± S.E.M. Put shortly:
as §1

Assay [6] deals with T6, PKCθC1B Q258G (Mus musculus, UniProt Q02111, Q258G).
T6 sequence (Q02111 232-281 Q258G): T1 sequence (Q02111 232-281) with Q27G
Kind of assay: [3H]PDBu binding assay. Particulars: for Ki/Kd / Ki: PKCθ C1B Q258G; for Ki/Kd: Ki of the diacylglycerol over Kd of PDBu; for Ki: competition of [3H]PDBu binding, mean ± S.E.M.; for reduction in binding affinity compared with the wild-type: Q258G vs wild-type PKCθC1B (Kd for PDBu, Ki for DOG/SAG). Put shortly:
as §1

Assay [7] concerns the target full-length PKCθ Y239A (Mus musculus, UniProt Q02111, Y239A). The experiment in a line: Membrane translocation in HEK-293 cells. Format: cell-based. Particulars: 250 nM DOG, 2 h.
In assay [8] the target is full-length PKCθ T243A (Mus musculus, UniProt Q02111, T243A). Kind of assay: Membrane translocation in HEK-293 cells. The format is cell-based. Particulars: 250 nM DOG, 2 h.
Assay [9] addresses full-length PKCθ W253G (Mus musculus, UniProt Q02111, W253G). The experiment in a line: Membrane translocation in HEK-293 cells. Format: cell-based. Particulars: 250 nM DOG, 2 h.
The target of assay [10] is full-length PKCθ L255G (Mus musculus, UniProt Q02111, L255G). The experiment in a line: Membrane translocation in HEK-293 cells. The format is cell-based. Particulars: 250 nM DOG, 2 h.
The target in assay [11] is full-length PKCθ Q258G (Mus musculus, UniProt Q02111, Q258G). The experiment in a line: Membrane translocation in HEK-293 cells. Format: cell-based. Particulars: 250 nM DOG, 2 h.

Broadly, the Ki is the equilibrium dissociation constant of an inhibitor or competing ligand from its target.

Molecules are shown by their SMILES. Changes are numbered by the printed parent chain. Values joined by “and” are separate entries in the source; they are usually repeats but may differ in a detail not shown here. Equal entries are not always repeated.

full-length PKCθ Q258G, sequence (Q02111 whole entry Q258G): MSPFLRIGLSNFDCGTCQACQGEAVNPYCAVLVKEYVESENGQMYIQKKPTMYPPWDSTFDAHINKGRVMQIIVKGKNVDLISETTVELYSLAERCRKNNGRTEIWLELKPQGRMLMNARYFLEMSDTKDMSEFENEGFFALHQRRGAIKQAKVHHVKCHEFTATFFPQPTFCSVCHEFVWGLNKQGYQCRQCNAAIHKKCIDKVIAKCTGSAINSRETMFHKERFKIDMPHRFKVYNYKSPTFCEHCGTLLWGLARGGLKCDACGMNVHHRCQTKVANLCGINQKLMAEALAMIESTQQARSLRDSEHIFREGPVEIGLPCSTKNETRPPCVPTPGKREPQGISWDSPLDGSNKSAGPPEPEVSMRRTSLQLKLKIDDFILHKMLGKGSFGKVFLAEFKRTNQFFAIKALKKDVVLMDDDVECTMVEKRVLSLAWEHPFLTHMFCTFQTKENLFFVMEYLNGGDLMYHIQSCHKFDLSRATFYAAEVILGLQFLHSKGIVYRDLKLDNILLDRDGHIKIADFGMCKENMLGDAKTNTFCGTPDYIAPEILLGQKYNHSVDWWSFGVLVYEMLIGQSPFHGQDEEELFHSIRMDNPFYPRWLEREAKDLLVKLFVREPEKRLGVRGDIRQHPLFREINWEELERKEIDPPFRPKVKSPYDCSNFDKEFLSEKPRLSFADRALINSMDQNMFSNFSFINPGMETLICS
full-length PKCθ T243A, sequence (Q02111 whole entry T243A): as the sequence (Q02111 whole entry Q258G) above, with T243A, G258Q counted along it
full-length PKCθ L255G, sequence (Q02111 whole entry L255G): as the sequence (Q02111 whole entry Q258G) above, with L255G, G258Q counted along it
full-length PKCθ Y239A, sequence (Q02111 whole entry Y239A): as the sequence (Q02111 whole entry Q258G) above, with Y239A, G258Q counted along it
full-length PKCθ W253G, sequence (Q02111 whole entry W253G): as the sequence (Q02111 whole entry Q258G) above, with W253G, G258Q counted along it

For `CCCCCCCC(=O)OC[C@H](CO)OC(=O)CCCCCCC` [DOG, sn-1,2-dioctanoylglycerol], the Ki/Kd in assay [1] is on record as 41; in [2] it was 26; in assay [3], 34; in assay [4] it was 159; in assay [5], 17; in [6], 3. The Ki stood at 16.1 ± 0.7 nM in assay [1]; 86 ± 15 nM in assay [2]; 21.5 ± 1.8 nM in assay [3]; 470 ± 69 nM in assay [4]; 76 ± 24 nM in assay [5]; 1840 ± 320 nM in assay [6]. Moreover, the “reduction in binding affinity compared with the wild-type” value in assay [2] is 5.34 fold; in [3], 1.34 fold; in assay [4], 29.2 fold and 29 fold; in assay [5] it was 4.72 fold; in [6], 114 fold. Also, the “greater loss of affinity for DOG than for PDBu caused by W253G” value in [4] (W253G vs wild-type) is listed as 4 fold. The “reduction in membrane translocation compared with the wild-type” value in assay [7] was determined as 12.0%; in assay [8] it was 8.98%; in assay [9], 5.9%; in [10] it was 15.4%; in [11], 15.9%.
On to `CCCCC/C=C\C/C=C\C/C=C\C/C=C\CCCC(=O)OC(CO)COC(=O)CCCCCCCCCCCCCCCCC` (centres unmarked) [SAG, sn-1-stearoyl 2-arachidonyl glycerol], for which, in [1] (C1B domain of PKCθ), the “stronger binding affinity for SAG than for DOG” value was found to be 2 fold. The Ki/Kd in assay [1] is on record as 22; in assay [2] it was 11; in assay [3], 9; in assay [4], 92; in [5] it was 16; in [6], 3. Moreover, the inhibition constant Ki in [1] turned out to be 8.7 ± 2 nM; in assay [2], 35.1 ± 5.1 nM; in assay [3], 5.5 ± 1.5 nM; in [4] it was 271 ± 22 nM; in [5], 71 ± 10 nM; in assay [6], 2260 ± 330 nM. Moreover, the “reduction in binding affinity compared with the wild-type” value in assay [2] was 4.13 fold; in assay [3] it was 0.63 fold; in [4] it was 31.1 fold and 31 fold; in assay [5] it was 8.16 fold; in [6], 260 fold.

The values are drawn from paper PMC6988732 (The Biochemical journal, 2013).
